According to ChEMBL document CHEMBL1152609, “Synthesis and pharmacological exploitation of clioquinol-derived copper-binding apoptosis inducers triggering reactive oxygen species generation and MAPK pathway activation” (2009):
Calls of active or inactive are those of the source. The calls are words filed in the database; no cut-off is given here.

Key:
[1] = target: T1, MAP kinase p38 (Homo sapiens) (UniProt O15264+Q15759+Q16539+P53778); assay: Activation of p38 phosphorylation in human HeLa cells at 1 uM in presence of 10 uM CuCl2 after 48 hrs by Western blot; assay type: cell-based
Method in brief: (§1)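 HeLa cells grown in DMEM with 10% FBS, 2 mM glutamine and penicillin/streptomycin at 37 °C, 5% CO₂. Treated cells were lysed and the extracts run on Western blot. Membranes were blocked overnight at 4 °C in TBST/5% non-fat milk. Probed with phospho- and total ERK1/2, p38 and JNK antibodies, then anti-mouse or anti-rabbit IgG (1:10,000, 1 h, RT), with ECL detection.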

HeLa [2] = assay: Activation of ERK phosphorylation in human HeLa cells at 1 uM in presence of 10 uM CuCl2 after 48 hrs by Western blot
HeLa [3] = assay: Growth inhibition of human HeLa cells after 48 hrs by MTT assay in presence of 10% FBS supplemented DMEM medium; assay type: functional
Method in brief: (§2)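 Cells seeded at 5 × 10³/well and allowed 24 h to attach, then exposed to compound (DMSO stock) or vehicle for 48 h in 10% FBS DMEM at 37 °C, 5% CO₂. MTT (2 mg/mL in PBS) added for a further 2 h; formazan dissolved in DMSO and read at 570 nm. Inhibition = (1 − At/Ac) × 100. GI₅₀ interpolated from dose-response curves; mean ± SEM of 4–6 experiments; top concentration 40 μM.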

HeLa [4] = assay: Activation of ERK phosphorylation in human HeLa cells at 1 uM in presence of 10 uM CuCl2 after 24 hrs by Western blot
[5] = Activation of JNK phosphorylation in human HeLa cells at 1 uM in presence of 10 uM CuCl2 after 24 hrs by Western blot
[6] = target: T1, MAP kinase p38 (Homo sapiens); assay: Activation of p38 phosphorylation in human HeLa cells at 1 uM in presence of 10 uM CuCl2 after 48 hrs by Western blot
HeLa [7] = assay: Stimulation of reactive oxygen species in human HeLa cells at 1 uM in presence of 5 uM CuCl2 after 1 hr by dihydroethidium dye based fluorescence assay; assay type: functional, cell-based
Method in brief: (§3)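 HeLa cells grown in DMEM with 10% FBS, 2 mM glutamine, penicillin/streptomycin at 37 °C, 5% CO2. Compound given with CuCl2, with or without tempol 1 mM; 0.5% DMSO control, untreated blank. Dihydroethidium 5 µmol/L loaded 30 min, PBS wash, epifluorescence microscopy; four separate cultures, two to six coverslips each.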

HeLa [8] = assay: Growth inhibition of human HeLa cells after 48 hrs by MTT assay in presence of 1 uM CuCl2; assay type: functional; method in brief: as §2
HeLa [9] = assay: Growth inhibition of human HeLa cells after 48 hrs by MTT assay in presence of 50 uM CuCl2; assay type: functional; method in brief: as §2
HeLa [10] = assay: Induction of apoptosis in human HeLa cells assessed as accumulation at subG1 phase at 1 uM in presence of 10 uM CuCl2 and 1 mM tempol after 24 hrs using propidium iodide staining by flow cytometry; assay type: functional
Method in brief: (§4)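 HeLa cells exposed 24 h to test agent; controls were 0.5% DMSO and untreated cells. Optional additions were CuCl₂ 10 μM, tempol 1 mM or z-VAD. Cells were fixed in 80% ethanol and held at −20 °C. They were then stained 30 min at room temperature in the dark with PI 0.08 mg/mL, 0.1% Triton X-100 and RNase A 0.2 mg/mL in PBS. Subdiploid (sub-G1) fraction was quantified by flow cytometry as % of all events.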

[11] = Growth inhibition of human SKHep cells after 48 hrs by MTT assay in presence of 10% FBS supplemented DMEM medium; assay type: functional; method in brief: as §2
[12] = Growth inhibition of human BT-483 cells after 48 hrs by MTT assay in presence of 10% FBS supplemented DMEM medium; assay type: functional; settings: BT-483, 48 h; method in brief: as §2
HeLa [13] = assay: Induction of apoptosis in human HeLa cells assessed as accumulation at subG1 phase at 1 uM in presence of 10 uM CuCl2 after 24 hrs using propidium iodide staining by flow cytometry; assay type: functional; method in brief: as §4
[14] = Activation of JNK phosphorylation in human HeLa cells at 1 uM in presence of 10 uM CuCl2 after 48 hrs by Western blot
[15] = Growth inhibition of human CE81T cells after 48 hrs by MTT assay in presence of 10% FBS supplemented DMEM medium; assay type: functional; method in brief: as §2
HeLa [16] = assay: Induction of apoptosis in human HeLa cells assessed as accumulation at subG1 phase at 1 uM after 24 hrs using propidium iodide staining by flow cytometry; assay type: functional; method in brief: as §4
[17] = Activation of JNK phosphorylation in human HeLa cells at 1 uM in presence of 10 uM CuCl2 after 48 hrs by Western blot; assay type: cell-based; method in brief: as §1
HeLa [18] = assay: Growth inhibition of human HeLa cells after 48 hrs by MTT assay in presence of 100 uM ZnCl2; assay type: functional; method in brief: as §2
[19] = target: T1, MAP kinase p38 (Homo sapiens); assay: Activation of p38 phosphorylation in human HeLa cells at 1 uM in presence of 10 uM CuCl2 after 24 hrs by Western blot
HeLa [20] = assay: Induction of apoptosis in human HeLa cells assessed as accumulation at subG1 phase at 1 uM in presence of 10 uM CuCl2 and 10 uM caspase inhibitor z-VAD after 24 hrs using propidium iodide staining by flow cytometry; assay type: functional; method in brief: as §4
HeLa [21] = assay: Growth inhibition of human HeLa cells after 48 hrs by MTT assay in presence of 10 uM CuCl2; assay type: functional; method in brief: as §2
HeLa [22] = assay: Activation of ERK phosphorylation in human HeLa cells at 1 uM in presence of 10 uM CuCl2 after 48 hrs by Western blot; assay type: cell-based; method in brief: as §1
HeLa [23] = assay: Induction of apoptosis in human HeLa cells assessed as accumulation at subG1 phase at 2 uM after 24 hrs using propidium iodide staining by flow cytometry; assay type: functional; method in brief: as §4
[24] = Activation of JNK phosphorylation in human HeLa cells at 1 uM in presence of 10 uM CuCl2 after 24 hrs by Western blot; assay type: cell-based; method in brief: as §1
HeLa [25] = assay: Growth inhibition of human HeLa cells after 48 hrs by MTT assay in presence of 50 uM ZnCl2; assay type: functional; method in brief: as §2
HeLa [26] = assay: Activation of ERK phosphorylation in human HeLa cells at 1 uM in presence of 10 uM CuCl2 after 24 hrs by Western blot; assay type: cell-based; method in brief: as §1
[27] = target: T1, MAP kinase p38 (Homo sapiens); assay: Activation of p38 phosphorylation in human HeLa cells at 1 uM in presence of 10 uM CuCl2 after 24 hrs by Western blot; assay type: cell-based; method in brief: as §1
CE81T = assay: Growth inhibition of human CE81T cells at 40 uM after 48 hrs by MTT assay in presence of 10% FBS supplemented DMEM medium; assay type: functional, cell-based; method in brief: as §2
BT-483 = assay: Growth inhibition of human BT-483 cells at 40 uM after 48 hrs by MTT assay in presence of 10% FBS supplemented DMEM medium; assay type: functional, cell-based; method in brief: as §2
SKHep = assay: Growth inhibition of human SKHep cells at 40 uM after 48 hrs by MTT assay in presence of 10% FBS supplemented DMEM medium; assay type: functional, cell-based; method in brief: as §2
HeLa [28] = assay: Stimulation of reactive oxygen species in human HeLa cells at 10 uM in presence of 10 uM CuCl2 after 1 hr by dihydroethidium dye based fluorescence assay; assay type: functional, cell-based; method in brief: as §3

GI50 (HeLa [3]) [µM] | GI50 (HeLa [8]) [µM] | GI50 (HeLa [9]) [µM] | GI50 (HeLa [18]) [µM] | GI50 (HeLa [21]) [µM] | GI50 (HeLa [25]) [µM] | Structure (SMILES) | GI50 [11] [µM] | GI50 [12] [µM] | GI50 [15] [µM] | other results
0.71 | 0.65 | 0.06 | 0.26 | 0.25 | 0.48 | Cc1ccc(S(=O)(=O)N2CCN(Cc3cc([N+](=O)[O-])c4cccnc4c3O)CC2)cc1 | 14.6 | 1.9 | 5.9 | Activity [1]: Active; Activity (HeLa [2]): Active; Activity (HeLa [4]): Active; Activity [5]: Active; Activity [6]: Active; Activity (HeLa [7]): Active; Activity (HeLa [10]): 1.34%; Activity (HeLa [13]): 17.5%; Activity [14]: Active; Activity (HeLa [16]): 6.77%; Activity [17]: Active; Activity [19]: Active; Activity (HeLa [20]): 1.58%; Activity (HeLa [22]): Active; Activity (HeLa [23]): 18.57%; Activity [24]: Active; Activity (HeLa [26]): Active; Activity [27]: Active
38.6 | 40.1 | 22.6 | 20.1 | 28.4 | 29.7 | O=S(=O)(c1ccccc1)N1CCN(Cc2ccc3ccccc3c2O)CC1 |  |  |  | GI50 (CE81T): inactive; GI50 (BT-483): inactive; GI50 (SKHep): inactive
18.6 | 6.1 | 4.4 | 2.1 | 5.3 | 5.6 | CCN(CC)CCCC(C)Nc1ccnc2cc(Cl)ccc12 (stereo unspecified) [CHLOROQUINE] | 9.5 | 10.2 | 23.4 | Activity (HeLa [28]): Active
